According to ChEMBL document CHEMBL1124025, “(Acyloxy)alkyl carbamates as novel bioreversible prodrugs for amines: increased permeation through biological membranes” (J Med Chem, 1988):

How the values were obtained:
[1] = species: Rattus norvegicus; assay: Percent diffusion through fuzzy rat skin after 48 h of incubation; assay type: ADME; settings: in vitro
Summary of the method: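 Whole ventral and dorsal skin from 8-week fuzzy rats (about 250 g) mounted in diffusion cells. Receptor was pH 7.0 phosphate-buffered 0.15 M NaCl with 22 ppm gentamicin. Ethanolic test solution spread on the skin surface. Cells occluded at 32 °C, stirred at 150 rpm, and 0.2 mL sampled with buffer replacement over 48 h. HPLC/UV quantitation; run in triplicate.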

[2] = Hydrolysis half-life at 37 degree C in phosphate buffer at pH 7.4; assay type: ADME
Summary of the method: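 Done as for the plasma runs but in pH 7.4 Sorensen's buffer at 37 °C. 0.1–0.2 mg prodrug added from a small DMSO drop, sampled at time points, and analysed by direct-injection HPLC for prodrug loss and/or parent amine formation. External-standard quantitation.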

[3] = Hydrolysis half-life at 37 degree C in rat plasma; assay type: ADME
Summary of the method: (§1)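 0.1–0.2 mg prodrug in a small drop of DMSO, mixed with 1 mL plasma held at 37 °C in a thermostated water bath. Samples drawn at intervals and injected directly onto HPLC to follow loss of prodrug and/or appearance of the parent amine; concentrations by external standard from peak areas. Half-life derived from the time course.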

[4] = Hydrolysis half-life at 37 degree C in dog plasma; assay type: ADME, Canis lupus familiaris; summary of the method: as §1

Row | Structure (SMILES) | Diffusion [1] | half-life [2] | half-life [3] | half-life [4]
1 | CC(C)(C)NC[C@H](O)COc1nsnc1N1CCOCC1 [TIMOLOL] | 18.14% | – | – | –
2 | CC(=O)OC(C)OC(=O)N(CC(O)COc1cccc2[nH]ccc12)C(C)C (stereo not drawn) | 0.35% | – | – | –
3 | CC(=O)OC(C)OC(=O)N(CC(O)COc1cccc2ccccc12)C(C)C (stereo not drawn) | 0.45% | 44.5 h | 3 min | –
4 | CC(C)NCC(O)COc1cccc2[nH]ccc12 (stereo not drawn) [PINDOLOL] | 0.03% | – | – | –
5 | CC(=O)OCOC(=O)N(CC(O)COc1nsnc1N1CCOCC1)C(C)(C)C (stereo not drawn) | 0.53% | 23.5 h | 3 min | 9.7 min

Second part, the molecule after the results:

Row | Diffusion [1] | half-life [2] | half-life [3] | half-life [4] | Structure (SMILES)
6 | 2.4% | – | – | – | CC(C)NCC(O)COc1cccc2ccccc12 (stereo not drawn) [PROPRANOLOL]
7 | 0.13% | – | – | – | CC(C)NCC(O)COc1ccc(CC(N)=O)cc1 (stereo not drawn) [ATENOLOL]
8 | 0.49% | – | – | – | CC(=O)OC(C)OC(=O)N(CC(O)COc1ccc(CC(N)=O)cc1)C(C)C (stereo not drawn)
